High-throughput results: PubChem BioAssay, Sanford-Burnham Center for Chemical Genomics
Rows were chosen to be rich in hits. Some 1.8% of all compounds tested hit in one or more screens of this group.
SUMO1 PPI mod: alters human SUMO1 binding to SIM partners | hit rate 0.33% among 360,000 | SUMO1 binding to a labelled peptide, TR-FRET, 1 h | inhibition, % at 20 µM | P63165; in the data active means inhibition above about 37%
Target sequence (P63165 whole entry, looked up): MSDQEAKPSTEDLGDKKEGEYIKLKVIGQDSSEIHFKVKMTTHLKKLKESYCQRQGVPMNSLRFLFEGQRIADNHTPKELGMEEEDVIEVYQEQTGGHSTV
LMPTP inh: LMPTP (human) inhibition; hit rate 0.22% among 360,000; inhibition, % at 20 µM; P24666; recombinant LMPTP-A, OMFP fluorogenic substrate, fluorescence intensity;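 active means compounds that cut the enzyme signal by at least half of the control window in the single-dose screen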;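 further: plate controls were DMSO wells with enzyme plus substrate for no effect and substrate without enzyme for full effect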
Target sequence (P24666 whole entry, looked up): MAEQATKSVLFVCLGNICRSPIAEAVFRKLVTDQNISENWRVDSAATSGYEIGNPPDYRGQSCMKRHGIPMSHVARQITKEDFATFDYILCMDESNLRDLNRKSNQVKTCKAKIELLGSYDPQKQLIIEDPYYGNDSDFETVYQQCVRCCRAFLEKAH
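Test system – LMPTP-A enzyme · Amount – LMPTP-A at 0.625 nM final in the reaction · Buffer or medium – Bis-Tris pH 6.0, DTT, detergent · Reagent – OMFP 400 µM · Doses – single 20 µM dose · Schedule – reaction 50 min, room temperature, dark · Detection – fluorescence intensity of OMFP turnover product · Evaluation – percent inhibition versus substrate-only and uninhibited controls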
STEP inh: STEP (human) phosphatase inhibition | inhibition, % at 20 µM | recombinant STEP, OMFP fluorogenic substrate, fluorescence | AID 588621 | hit rate 0.25% among 360,000 | P54829;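 active means inhibition at 20 µM, scaled per plate between control wells, above about 37%, limit read from the data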;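 further: 0% = DMSO with enzyme and substrate and 100% = substrate only without enzyme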
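medium = Bis-Tris buffer pH 6.0, 2.5 mM DTT, 0.005% Tween 20 | test system = STEP (striatal-enriched tyrosine phosphatase) enzyme, cell-free | measure = normalized % inhibition | compound dosing = 20 µM, 1% DMSO | also added = 25 µM OMFP | schedule = reaction 20 min, ambient temperature | measured by = fluorescence read at 480 nm ex / 540 nm em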
DNMT1 block: blocks human DNA methyltransferase DNMT1; P26358; DNMT1 molecular beacon, Hinp1I cleavage, fluorescence; inhibition (reported as % activation of signal), % at 10 µM; hit rate 0.83% among 360,000; AID 588458; in the data active means inhibition above about 50%
HKDC1 inhibitor: blocks human hexokinase HKDC1 activity; recombinant HKDC1, G6PDH/diaphorase resazurin coupled fluorescence; hit rate 0.16% among 340,000; inhibition, % at 20 µM;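 active means inhibition above about 35% when tested at 20 µM, limit read from the data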;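 further: plate controls were DMSO wells with enzyme for no effect and DMSO wells lacking enzyme for full effect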
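Test system: Recombinant HKDC1 (HK5) hexokinase enzyme, produced in-house | Input: HKDC1 at 5 µg/mL | Buffer or medium: Tris pH 8.0 buffer with MgCl2, Tween-20, BSA, BME | Schedule: 90 min reaction incubation at room temperature, dark | Technique: Resazurin-to-resorufin fluorescence via G6PDH and diaphorase coupling, 525/613 nm | Controls: DMSO wells with and without enzyme mix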
Scp1 inh: blocks human Scp-1 phosphatase activity. Recombinant Scp1, phosphopeptide, malachite green phosphate absorbance. inhibition, % at 20 µM. hit rate 0.88% among 340,000;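 active means inhibition above about 50% at 20 µM, limit read from the data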;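 further: plate controls were DMSO wells with enzyme for no effect and wells lacking enzyme for full effect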
Target sequence (Q9GZU7 76-261 limits assumed): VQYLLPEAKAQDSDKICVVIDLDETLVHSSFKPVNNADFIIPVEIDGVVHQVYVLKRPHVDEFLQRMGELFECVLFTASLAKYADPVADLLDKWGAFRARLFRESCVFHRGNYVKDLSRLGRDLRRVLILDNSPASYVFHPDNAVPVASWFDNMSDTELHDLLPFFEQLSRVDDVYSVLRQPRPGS
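Test system: SCP-1 catalytic domain; Buffer or medium: Acidic Tris acetate buffer with magnesium and detergent; Also added: Phosphorylated 17-residue peptide substrate; Compound: single 20 µM dose, 1% DMSO; Schedule: enzyme reaction 45 min at room temperature, colour 5 min, stabilisation 30 min; Signal: Phosphate-binding colour reagent, absorbance read at 630 nm.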
Scp1 confirm: Scp-1 (human) inhibition, single-dose confirmed | recombinant SCP-1 catalytic domain, phosphate release, malachite green absorbance | inhibition, % at 20 µM | shares compounds with Scp1 inh | hit rate 61% among 2,500;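 further: plate controls were DMSO with enzyme for no effect and buffer wells lacking enzyme for full effect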
Scp-1 MG ctr: colorimetric interference in Scp-1 counter-screen; shares compounds with Scp1 inh; Colorimetric interference counterscreen, malachite green absorbance 630 nm; apparent inhibition (interference), % at 20 µM; 2,500 tested, under 10 active; AID 540313;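 further: compounds added after enzyme reaction finished so only phosphate colour detection is probed; plate controls were DMSO wells with completed Scp-1 reaction for no effect and substrate wells lacking enzyme for full effect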
Scp1 DSF: binds human Scp-1, shifting its melting temperature; shares compounds with Scp1 inh; Recombinant SCP1, Sypro Orange thermal shift Tm; thermal shift relative to vanadate control, % at 40 µM; hit rate 25% among 1,500;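 active means substances whose mean melting-temperature shift, as a percentage of the reference inhibitor's shift, reaches about 5.3%, limit read from the data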;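 further: 0% = Tm of DMSO wells and 100% = Tm with sodium orthovanadate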
An asterisk follows results filed as active; nt = no result given.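 How the source made its calls, unless noted: active means inhibition of at least 30% at 20 µM; inactive means the rest.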

SMILES	SUMO1 PPI mod	LMPTP inh	STEP inh	DNMT1 block	HKDC1 inhibitor	Scp1 inh	Scp1 confirm	Scp-1 MG ctr	Scp1 DSF
O=C(c1cccc(Br)c1)N1CCCc2ccccc21	-1	0	4	-1	2	0	nt	nt	nt
CC(C)(CNC(=O)c1cccc(S(=O)(=O)Nc2ccc(Br)cc2)c1)N1CCOCC1	-3	0	0	0	-2	-4	nt	nt	nt
COc1ccc(CNC(=O)C(NC(C)=O)C(=O)Nc2ccc(C(C)C)cc2)cc1 (stereo not drawn)	0	0	-1	3	-2	19	nt	nt	nt
Cc1ccccc1C(=O)N1CCC(C(=O)NC2CCCC2)CC1	3	-2	-2	2	-6	-6	nt	nt	nt
CCOC(=O)[C@@H]1[C@H]2COc3cc(OC)ccc3[C@@H]2N2C(=O)N(c3ccc(Br)cc3)C(=O)[C@]12C	1	3	1	1	0	53*	-24	-13	nt
Cc1ccc(C2(C)NC(=O)N(CC(=O)NC3CCCCC3)C2=O)cc1 (stereo not drawn)	9	-1	0	1	2	-3	nt	nt	nt
CC[N+]1(CC)CC2CCC(C)(C1)C2(C)C (stereo not drawn)	3	-1	-4	0	-10	53*	88*	-18	-6
CC(=O)Nc1ccc(S(=O)(=O)NCCSCc2ccco2)cc1	16	2	-1	-4	-1	3	nt	nt	nt
COc1ccc(C(=O)OCC(=O)N2CCc3ccccc3C2)cc1OC	1	0	2	-1	-6	-8	nt	nt	nt
Cc1cccc(NC(=O)CN2C(=O)S/C(=C\c3cccn3-c3cccc(C(=O)O)c3)C2=O)c1	-6	4	11	26	-1	70*	71*	-6	11*
Cc1ccc(NC(=O)CC(=O)Nc2ccc(C)c(C)c2)cc1C	4	1	1	6	-1	62*	82*	-2	0
CCCCC(=O)OCC(=O)c1ccc(OCC)cc1	-3	-1	1	-3	-8	-7	nt	nt	nt
COC(=O)C1=C(COc2ccccc2)NC(=O)NC1c1ccc2ccccc2c1 (stereo not drawn)	nt	nt	nt	nt	1	50*	31*	-14	-33
CC(C)NC(=O)N(C)C[C@H]1Oc2ccc(NC(=O)c3ccncc3)cc2C(=O)N([C@H](C)CO)C[C@@H]1C	-5	0	0	7	1	73*	18	-18	nt
Cc1noc(C)c1NC(=O)N(C)C[C@H]1Oc2ccc(NS(=O)(=O)c3c(C)noc3C)cc2C(=O)N([C@H](C)CO)C[C@@H]1C	-3	-1	1	1	7	39	nt	nt	nt
O=C(/C=C/c1ccco1)N1CCN(S(=O)(=O)c2cccs2)CC1	-3	7	3	10	-1	58*	47*	-4	1
O=C(NCc1ccccn1)C1CCN(S(=O)(=O)c2cnc[nH]2)CC1	0	1	-3	0	-3	60*	33*	-13	-5
C[N+]1(CCCCCCC(=O)/C=N/O)CCCCCC1	1	-7	-3	0	-2	96*	-9	-14	nt
COC(=O)C1CCN(Cc2ccc(OCCCN3CCN(c4ccc([N+](=O)[O-])cc4)CC3)cc2)CC1	-32	26	-1	-2	-4	-5	nt	nt	nt
CCNc1nc(NCC)n2c(SCC(=O)Nc3ccc(OC(F)F)cc3)nnc2n1	20	4	2	49	-2	68*	39*	-11	-13
CC(C)c1cc(C(=O)N2CCCC(CCC(=O)NCc3ccccc3F)C2)n(C)n1 (stereo not drawn)	0	0	-4	-3	-1	-7	nt	nt	nt
CN(C)CC(C)(C)CNS(=O)(=O)c1cccc(Cl)c1Cl	-3	-2	-5	-1	0	70*	12	-22	nt
COc1ccccc1OCCOc1ccc(/C=C2\C(=N)N3N=C(S(C)(=O)=O)SC3=NC2=O)cc1	-3	12	3	1	21	80*	56*	-12	6.9*
CC(=O)N=c1c(C#N)cc2c(=O)n3cccc(C)c3nc2n1Cc1ccco1	20	3	17	49	8	70*	25	-19	nt
N#C/C(=C\c1ccc(OCc2ccc(Br)cc2)cc1)C(=O)Nc1cccc(C(=O)O)c1	57*	34	41*	28	9	57*	59*	-14	-2
SMILES	SUMO1 PPI mod	LMPTP inh	STEP inh	DNMT1 block	HKDC1 inhibitor	Scp1 inh	Scp1 confirm	Scp-1 MG ctr	Scp1 DSF
NC(=O)COc1ccc2oc(-c3ccccc3)cc(=O)c2c1	-3	4	-5	7	-5	-7	nt	nt	nt
O=C(NCCc1nc2ccccc2[nH]1)c1ccc(Br)o1	2	1	1	-2	-2	61*	-2	-11	nt
CCOc1ccc(/C=C2\SC(=S)N(CCC(=O)Nc3cccc(C(=O)O)c3)C2=O)cc1	-16	74*	54*	0	17	85*	61*	-20	37*
COc1cc2ccccc2cc1C(=O)Nc1ccc2oc(=O)ccc2c1	12	0	-2	7	-3	-1	nt	nt	nt
CC(C)NC(=O)N(C)C[C@@H]1Oc2ccc(NC(=O)CCN3CCOCC3)cc2CC(=O)N([C@@H](C)CO)C[C@@H]1C	4	-2	-1	5	1	52*	19	-14	nt
O=C1NCCN1CCNS(=O)(=O)c1ccc(F)c(Cl)c1	3	-1	-1	2	-3	-7	-18	-15	nt
Fc1cc(F)cc(-c2c(-c3ccccc3)ncc3ccc(F)cc23)c1	7	4	0	27	8	85*	38*	-13	-25
